Test results taken from article PMC12318036 (Nature Communications, 2025).

How the values were obtained:
[1] = test system: TPCs; assay: Cell; type: cell-based, human; conditions: forskolin, then H89 2HCl (10 μM), then (S)-(-)-Bay K8644 (10 μM); F-actin, p-MLC2^Ser15, collagen contraction; n = 3
Summary of the method: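 A commercial collagen gel contraction kit was used. Harvested pericytes (5 × 10^6) were mixed 1:4 v/v with collagen solution and polymerised at 37 °C for 1 h. Medium was then added over each lattice and gels were incubated for 2 days. Gel size (contraction index) was measured at 48 h by image analysis.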

[2] = test system: L-type calcium channel in TPCs; assay: Calcium imaging; type: cell-based, human; conditions: H89 2HCl 10 μM; Fluo-4AM; n = 3
[3] = test system: tumor vessels; assay: Intravital imaging of RBC velocity and vessel diameter change post-U46619; type: in vivo, mouse; conditions: n = 6
Summary of the method: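 Tumor-bearing mice received FITC-dextran i.v. before imaging. The exposed tumor was viewed with a 4× objective. A rapid line scan (735 lines per second) bisected the central axis of the capillary lumen, so that moving RBCs appeared as oblique shadows. Blood velocity was derived as Δx/Δt.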

[4] = test system: tumor vessels; assay: Two-photon vasoconstriction assay of tumor vessels exposed to U46619; type: in vivo, mouse; conditions: MC-38-luc-LM3 orthotopic tumor, two-photon microscopy, U46619 10 min; n = 6
[5] = test system: intracellular calcium of TPCs; assay: Intravital GCaMP6 calcium imaging in TPCs treated with U46619; type: in vivo, mouse; conditions: PC^lin-KO-GCaMP6 mice compared with PC^lin-GCaMP6 mice; n = 6

| Structure (SMILES) | contraction of TPCLM^gNKX2-3+PDE1C [1] | calcium currents in TPCNM^NKX2-3+siPDE1C [2] | forskolin-increased calcium currents in TPCLM^siNKX2-3+PDE1C [2] | tumor blood velocity after exposure to U46619, PC^lin-KO mice ([3]; compared with before treatment) | vascular diameter after exposure to U46619, PC^lin-KO mice ([3]; compared with before treatment) | tumor blood velocity and vascular diameter before and post-treatment with U46619, PC^lin mice [3] | change of capillary diameter after U46619 treatment, PC^lin mice [4] | reduction of capillary diameter after U46619 treatment, PC^lin-KO mice [4] | response of intracellular Ca^2+ of TPCs to U46619 [5] |
| --- | --- | --- | --- | --- | --- | --- | --- | --- | --- |
| Cl.Cl.O=S(=O)(NCCNC/C=C/c1ccc(Br)cc1)c1cccc2cnccc12 [H89 2HCl] | suppressed | reduced calcium currents | reversed |  |  |  |  |  |  |
| CCCCC[C@H](O)/C=C/[C@@H]1[C@@H](C/C=C\CCCC(=O)O)[C@H]2CO[C@@H]1C2 [U46619, 9,11-dideoxy-9α,11α-methanoepoxy prostaglandin F2α] |  |  |  | significantly decreased | significantly decreased | no significant difference | no obvious change | ~ 20% | significantly increased |
